# Calls of active or inactive are those of the source. The calls are words filed in the database; no cut-off is given here.
# What was measured:
# [1] = tested on: Mus musculus; assay: Antiinflammatory activity in C57BL/6 mouse assessed as inhibition of zymosan-induced knee joint edema formation at 0.7 to 70 mg/kg, po administered 1 hr prior to zymosan challenge measured at 6 hrs; type: functional, organism-based
# Procedure, shortened: (§1)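 Male C57BL/6 mice, fasted overnight, dosed orally (vehicle saline/water, 200 μL) or i.p. 1 h before zymosan (500 μg in 25 μL saline, i.a., left knee). Knee swelling measured as change in transverse diameter from basal by digital caliper (mm). Synovial washes (PBS/EDTA) counted on a particle counter; differentials from May-Grünwald-Giemsa cytospins, cells ×10^5/cavity. Sampled at 6 and/or 24 h; seven mice/group.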
# [2] = tested on: Mus musculus; assay: Antiinflammatory activity in C57BL/6 mouse assessed as inhibition of zymosan-induced total leukocyte recruitment in synovial cavity at 0.7 to 70 mg/kg, po administered 1 hr prior to zymosan challenge measured after 6 to 24 hrs by particle counting method; type: functional, organism-based; procedure, shortened: as §1
# [3] = tested on: Mus musculus; assay: Antiinflammatory activity in C57BL/6 mouse assessed as inhibition of zymosan-induced neutrophils recruitment in synovial cavity at 0.7 to 70 mg/kg, po administered 1 hr prior to zymosan challenge measured after 6 to 24 hrs by Grunwald-Giemsa-stained cytospin smear; type: functional, organism-based; procedure, shortened: as §1
# [4] = tested on: Mus musculus; assay: Antiinflammatory activity in C57BL/6 mouse assessed as inhibition of zymosan-induced knee joint edema formation at 7 mg/kg, po administered 1 hr prior to zymosan challenge measured at 24 hrs relative to control; type: functional; conditions: C57BL/6, Knee joint; procedure, shortened: as §1
# [5] = tested on: Mus musculus; assay: Antiinflammatory activity in C57BL/6 mouse assessed as inhibition of zymosan-induced total leukocyte accumulation in articular cavity at 7 mg/kg, po administered 1 hr prior to zymosan challenge measured at 6 hrs; type: functional, organism-based; procedure, shortened: as §1
# [6] = tested on: Mus musculus; assay: Antiinflammatory activity in C57BL/6 mouse assessed as inhibition of zymosan-induced total leukocyte accumulation in articular cavity at 7 mg/kg, po administered 1 hr prior to zymosan challenge measured at 24 hrs; type: functional, organism-based; procedure, shortened: as §1
# [7] = tested on: Mus musculus; assay: Antiinflammatory activity in C57BL/6 mouse assessed as inhibition of zymosan-induced neutrophil migration in articular cavity at 7 mg/kg, po administered 1 hr prior to zymosan challenge measured at 6 hrs relative to control; type: functional; conditions: C57BL/6, po; procedure, shortened: as §1
# [8] = tested on: Mus musculus; assay: Antiinflammatory activity in C57BL/6 mouse assessed as inhibition of zymosan-induced neutrophil migration in articular cavity at 7 mg/kg, po administered 1 hr prior to zymosan challenge measured at 24 hrs relative to control; type: functional; conditions: C57BL/6, po; procedure, shortened: as §1
# [9] = tested on: Mus musculus; assay: Antiinflammatory activity in C57BL/6 mouse assessed as inhibition of zymosan-induced synovial hyperplasia at 7 mg/kg, po administered 1 hr prior to zymosan challenge measured at 6 to 24 hrs by hematoxylin and eosin staining-based optical microscopy; type: functional, organism-based
# Procedure, shortened: (§2)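 Mice dosed orally or i.p. 1 h before i.a. zymosan (500 μg/cavity) or saline. Whole knees taken at 6 and 24 h from six mice, fixed in 10% formalin 48 h, decalcified in 10% EDTA/PBS 1−2 weeks, paraffin-embedded. 5 μm sections H&E-stained and examined by light microscopy. Parameter scores summed into an arthritis index; means ± SEM, two experiments.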
# [10] = tested on: Mus musculus; assay: Antiinflammatory activity in C57BL/6 mouse assessed as inhibition of zymosan-induced bleeding in synovial tissue at 7 mg/kg, po administered 1 hr prior to zymosan challenge measured at 6 to 24 hrs by hematoxylin and eosin staining-based optical microscopy; type: functional, organism-based; procedure, shortened: as §2
# [11] = tested on: Neutrophil; assay: Antiinflammatory activity in C57BL/6 mouse neutrophils assessed as inhibition of CXCL1/KC-induced neutrophil chemotaxis at 0.1 to 1 uM preincubated for 1 hr followed by CXCL1/KC-induction measured after 1 hr by Wright-Giemsa staining-based light microscopic method; type: functional, cell-based
# Procedure, shortened: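 Bone marrow neutrophils from C57BL/6 femurs, purified on a 65%/72% Percoll gradient (~85−90% purity). 10^5 cells preincubated 1 h with compound or medium, then placed in a 48-well Boyden chamber over CXCL-1/KC (250 nM) across a 5 μm polycarbonate filter, 60 min at 37 °C, 5% CO2. Filter Wright-Giemsa stained; migrated cells counted in 15 fields; quadruplicate wells.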
# [12] = tested on: Neutrophil; assay: Antiinflammatory activity in C57BL/6 mouse neutrophils assessed as inhibition of neutrophil adhesion to TNFalpha-primed mouse tEnd.1 cells at 0.1 uM preincubated for 1 hr with neutrophils followed by tEND.1 cells addition measured after 1 hr by Giemsa staining-based light microscopic method; type: functional, cell-based
# Procedure, shortened: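 tEnd.1 endothelioma cells (10^4/well, 24 h) primed with mouse TNF-α (10 ng/mL) for 4 h. Bone marrow neutrophils preincubated 1 h with compound (0.1 μM) or fucoidan (25 μg/mL), then added at 50 per tEnd.1 cell for 1 h at 37 °C with shaking. After washing and Giemsa staining, adhesion index = fraction of tEnd.1 with bound neutrophils × neutrophils per tEnd.1 × 100.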
# [13] = Cytotoxicity against mouse J774A.1 cells assessed as cell viability at 0.01 to 100 uM after 20 hrs by Alamar Blue assay relative to control; type: toxicity, J774.A1; conditions: read-out: Activity
# Procedure, shortened: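 J774A.1 cells at 2.5 × 10^5 cells/well, 24 h pre-incubation at 37 °C, 5% CO2; fresh medium with or without Tween 20 (3%) or compound (0.01−100 μM), quadruplicate; 20 h incubation, then Alamar Blue added for 4 h; fluorescence read at ex 555/em 585 nm.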
# [14] = tested on: J774.A1; assay: Antiinflammatory activity in mouse J774A.1 cells assessed as inhibition of zymosan and IFNgamma-induced IL6 production in cell-free supernatant at 0.1 to 10 uM preincubated for 1 hr followed by zymosan and IFNgamma addition measured after 24 hrs by sandwich ELISA; type: functional, cell-based
# Procedure, shortened: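 J774A.1 macrophages (1 × 10^5/well, RPMI/10% FBS) adhered 24 h, preincubated 1 h with compound (0.1−10 μM) or dexamethasone (1 μM), then stimulated with zymosan (10 μg per 10^5 cells) and/or IFN-γ (25 U/mL) for 24 h. Supernatant IL-6 by sandwich ELISA; nitrite by Griess reaction at 540 nm. Quadruplicate wells, two experiments.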
# [15] = tested on: J774.A1; assay: Antiinflammatory activity in mouse J774A.1 cells assessed as inhibition of zymosan and IFNgamma-induced iNOS expression at 1 to 10 uM preincubated for 1 hr followed by zymosan and IFNgamma addition measured after 24 hrs by Western blot analysis; type: functional, cell-based
# Procedure, shortened: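 J774A.1 cells in six-well plates pretreated 1 h (0.1−10 μM) before zymosan (10 μg per 10^5 cells) and/or IFN-γ (25 U/mL) for 24 h. Lysates (Tris/NaCl/MgCl2/0.5% NP40 with protease inhibitors); 30 μg protein run on 7.5% SDS-PAGE, transferred to PVDF, probed for COX-2, iNOS and α-tubulin.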
# [16] = tested on: J774.A1; assay: Antiinflammatory activity in mouse J774A.1 cells assessed as inhibition of zymosan and IFNgamma-induced cytoplasmic calcium flux at 1 uM preincubated for 1 hr followed by zymosan and IFNgamma addition measured over 10 mins by FLIPR assay; type: functional, cell-based
# Procedure, shortened: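 J774A.1 macrophages preincubated 1 h with HBSS or compound (1 μM), then stimulated with zymosan plus IFN-γ. Intracellular calcium followed over 600 s with a FLIPR Calcium Plus kit; mean signal from 360−600 s after stimulus used for analysis; quadruplicate wells.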
structure (smiles),measurement,setting,value
COC(=O)c1cc(O)c(O)c(O)c1 [GALLIC ACID METHYL ESTER],inhibition,[1],Active
same,inhibition,[2],Active
same,inhibition,[3],Active
same,inhibition in vivo at 7 mg/kg,[4],49%
same,inhibition,[5],Active
same,inhibition,[6],Active
same,inhibition in vivo at 7 mg/kg,[7],64%
same,inhibition in vivo at 7 mg/kg,[8],74%
same,inhibition,[9],Active
same,inhibition,[10],Active
same,inhibition,[11],Active
same,inhibition,[12],Active
same,"viability at 20 h, up to 100 µM",[13],≥ 95%
same,inhibition,[14],Active
same,inhibition,[15],Active
same,inhibition,[16],Active
